Converted amounts (≈) assume the structure as drawn. Each block holds one compound with its values, some of them ahead of it.
Experiments:
[1] = tested on: Escherichia coli; experiment: Bactericidal activity against wild type Escherichia coli ATCC 25922 assessed as reduction of bacterial load after 24 hrs by time kill assay; format: functional, organism-based
[2] = tested on: Acinetobacter baumannii; experiment: Bactericidal activity against wild type Acinetobacter baumannii ATCC BAA-747 assessed as reduction of bacterial load after 24 hrs by time kill assay; format: functional, organism-based
[3] = Inhibition of His tagged Escherichia coli ATCC 25922 DNA gyrase A expressed in Escherichia coli BL21 (DE3) pLysS cells assessed as reduction in enzyme-mediated supercoiling of relaxed plasmid DNA pNO1 after 30 mins in presence of biotinylated TFO1 by fluorescence assay
[4] = tested on: Escherichia coli; experiment: Antibacterial activity against multidrug resistant Escherichia coli by broth microdilution method; format: functional; conditions: Escherichia coli; for MIC: read-out: MIC
Outline: (§1)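 MICs were determined by CLSI broth methods, except that organisms were grown in brain–heart–infusion medium. The panel comprised wild-type and resistant E. coli and A. baumannii strains, including 12 strains whose details are given by reference.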

[5] = tested on: Escherichia coli; experiment: Antibacterial activity against aminoglycoside resistant Escherichia coli by broth microdilution method; format: functional; conditions: Escherichia coli; for MIC: read-out: MIC; outline: as §1
[6] = tested on: Mus musculus; experiment: Terminal half life in CD1 mouse plasma at 10 mg/kg, iv by LC-MS/MS analysis; format: ADME, organism-based; conditions: in vivo
[7] = tested on: Escherichia coli; experiment: Antibacterial activity against quinolone resistant Escherichia coli by broth microdilution method; format: functional; conditions: Escherichia coli; for MIC: read-out: MIC; outline: as §1
[8] = tested on: Acinetobacter baumannii; experiment: Antibacterial activity against aminoglycoside resistant Acinetobacter baumannii by broth microdilution method; format: functional; conditions: Acinetobacter baumannii; for MIC: read-out: MIC; outline: as §1
[9] = tested on: Escherichia coli; experiment: Antibacterial activity against wild type Escherichia coli by broth microdilution method; format: functional; outline: as §1
[10] = tested on: Escherichia coli; experiment: Antibacterial activity against wild type Escherichia coli ATCC 25922 in presence of HSA by CLSI M100-S17 protocol based method; format: functional
[11] = tested on: Klebsiella pneumoniae; experiment: Antibacterial activity against wild type Klebsiella pneumoniae ATCC 35657 by CLSI M100-S17 protocol based method; format: functional
[12] = tested on: Escherichia coli; experiment: Antibacterial activity against wild type Escherichia coli ATCC 25922 by CLSI M100-S17 protocol based method; format: functional
[13] = tested on: Acinetobacter baumannii; experiment: Antibacterial activity against wild type Acinetobacter baumannii ATCC BAA-747 by CLSI M100-S17 protocol based method; format: functional
[14] = tested on: Escherichia coli; experiment: Antibacterial activity against Escherichia coli infected in cyclophosphamide treated neutropenic CD1 mouse septicemia model assessed as mouse survival at 20 mg/kg, iv dosed at 1 hr post infection followed by redosing at 5 hrs post infection measured at 96 hrs post infection relative to control; format: functional
Outline: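 Female CD-1 mice were made neutropenic with cyclophosphamide ip, 150 mg/kg on day −4 and 100 mg/kg on day −1. […] Compound was given iv in 3% DMSO/saline at 1 and 5 h postinfection, n = 6 per group. Percent survival was scored at 96 h postinfection.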

[15] = tested on: Mus musculus; experiment: Volume of distribution at steady state in CD1 mouse plasma at 10 mg/kg, iv by LC-MS/MS analysis; format: ADME, organism-based; conditions: in vivo
[16] = tested on: Escherichia coli; experiment: Antibacterial activity against quinolone resistance Escherichia coli isolate ELZ4251 harboring gyrA/parC mutant by CLSI M100-S17 protocol based method; format: functional
[17] = tested on: Escherichia coli; experiment: Antibacterial activity against fluoroquinolone resistant Escherichia coli SKM18 by CLSI M100-S17 protocol based method; format: functional
[18] = tested on: Acinetobacter baumannii; experiment: Antibacterial activity against carbapenem resistant Acinetobacter baumannii by broth microdilution method; format: functional; conditions: Acinetobacter baumannii; for MIC: read-out: MIC; outline: as §1
[19] = tested on: Mus musculus; experiment: AUC (0 to 24 hrs) in CD1 mouse plasma at 10 mg/kg, iv by LC-MS/MS analysis; format: ADME, organism-based; design: time < 24 hr, dose 10 mg/kg, route intravenous; conditions: in vivo
Outline: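 CD-1 mice given a single 10 mg/kg iv dose (n = 3), in either 10% DMSO plus 1% Tween 80 in pH 8.0 phosphate buffer or 20% (2-hydroxypropyl)-β-cyclodextrin in pH 4.0 citrate buffer; plasma exposure measured.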

[20] = Fraction unbound in mouse plasma at 1 uM by equilibrium dialysis method; format: ADME, cell-free
[21] = tested on: Acinetobacter baumannii; experiment: Antibacterial activity against beta-lactam resistant Acinetobacter baumannii by broth microdilution method; format: functional; conditions: Acinetobacter baumannii; for MIC: read-out: MIC; outline: as §1
[22] = tested on: Acinetobacter baumannii; experiment: Antibacterial activity against multidrug resistant Acinetobacter baumannii by broth microdilution method; format: functional; conditions: Acinetobacter baumannii; for MIC: read-out: MIC; outline: as §1
[23] = Oral bioavailability in CD1 mouse plasma by LC-MS/MS analysis; format: ADME, organism-based
[24] = tested on: Acinetobacter baumannii; experiment: Antibacterial activity against fluoroquinolone resistant Acinetobacter baumannii isolate MMX2240 by CLSI M100-S17 protocol based method; format: functional
[25] = tested on: Acinetobacter baumannii; experiment: Antibacterial activity against wild type Acinetobacter baumannii by broth microdilution method; format: functional; outline: as §1
[26] = tested on: Acinetobacter baumannii; experiment: Antibacterial activity against quinolone resistant Acinetobacter baumannii by broth microdilution method; format: functional; conditions: Acinetobacter baumannii; for MIC: read-out: MIC; outline: as §1
[27] = tested on: Escherichia coli; experiment: Antibacterial activity against beta-lactam resistant Escherichia coli by broth microdilution method; format: functional; conditions: Escherichia coli; for MIC: read-out: MIC; outline: as §1
[28] = tested on: Escherichia coli; experiment: Selectivity ratio of MIC for wild type Escherichia coli ATCC 25922 in presence of HSA to MIC for wild type Escherichia coli ATCC 25922; format: functional
[29] = tested on: Escherichia coli; experiment: Antibacterial activity against Escherichia coli SKM11 by CLSI M100-S17 protocol based method; format: functional
[30] = Inhibition of Escherichia coli DNA topoisomerase 4 assessed as reduction in decatenation activity using kinetoplast concatenated DNA as substrate after 30 mins by picogreen dye based fluorescence assay
[31] = target: DNA gyrase subunit A (Escherichia coli K-12, UniProt P0AES4); experiment: Inhibition of His tagged Escherichia coli ATCC 25922 DNA gyrase A SD-LY mutant expressed in Escherichia coli BL21 (DE3) pLysS cells assessed as reduction in enzyme-mediated supercoiling of relaxed plasmid DNA pNO1 after 30 mins in presence of biotinylated TFO1 by fluorescence assay
[32] = tested on: Escherichia coli; experiment: Antibacterial activity against wild type Escherichia coli 1609 by CLSI M100-S17 protocol based method; format: functional

Sequence of DNA gyrase subunit A (P0AES4 2-875 limits assumed): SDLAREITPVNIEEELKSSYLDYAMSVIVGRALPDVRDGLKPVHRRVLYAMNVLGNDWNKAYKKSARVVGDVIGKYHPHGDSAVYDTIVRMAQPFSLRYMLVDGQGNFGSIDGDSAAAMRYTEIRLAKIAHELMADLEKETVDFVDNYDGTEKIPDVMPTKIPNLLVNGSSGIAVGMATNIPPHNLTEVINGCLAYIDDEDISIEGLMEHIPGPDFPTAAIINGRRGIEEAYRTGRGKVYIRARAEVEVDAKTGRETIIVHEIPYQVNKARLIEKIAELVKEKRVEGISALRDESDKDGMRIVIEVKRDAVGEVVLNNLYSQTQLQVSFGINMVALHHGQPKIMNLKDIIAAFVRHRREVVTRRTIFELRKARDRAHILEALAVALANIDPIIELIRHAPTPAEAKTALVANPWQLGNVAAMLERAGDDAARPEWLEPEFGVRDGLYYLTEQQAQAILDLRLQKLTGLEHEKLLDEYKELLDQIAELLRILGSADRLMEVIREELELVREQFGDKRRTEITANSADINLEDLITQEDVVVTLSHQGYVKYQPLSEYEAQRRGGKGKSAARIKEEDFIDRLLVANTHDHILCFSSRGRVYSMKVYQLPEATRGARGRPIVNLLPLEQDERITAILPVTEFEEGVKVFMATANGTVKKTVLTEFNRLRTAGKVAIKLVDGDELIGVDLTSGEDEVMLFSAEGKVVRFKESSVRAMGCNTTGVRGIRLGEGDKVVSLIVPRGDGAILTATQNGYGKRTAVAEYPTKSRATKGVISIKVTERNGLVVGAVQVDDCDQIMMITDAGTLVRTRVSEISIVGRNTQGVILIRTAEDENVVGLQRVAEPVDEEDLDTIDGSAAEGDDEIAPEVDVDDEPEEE

- IC50 [3]: 190 nM
Compound: O=C(O)c1cn(C2CC2)c2cc(N3CCNCC3)c(F)cc2c1=O [CIPROFLOXACIN]
- Activity [1]: Dose-dependent effect
- Activity [2]: Dose-dependent effect

Compound: CC(C)NCc1cc2cc3c(cc2n1C)CCCc1c-3[nH]c(=O)c(C(=O)O)c1O
- MIC50 [4]: 0.5 µg/mL (≈ 1.26 µM)
- MIC90 [4]: 1 µg/mL (≈ 2.53 µM)
- MIC [4]: 0.25 to 1 µg/mL (≈ 0.632 to 2.53 µM)
- MIC50 [5]: 0.5 µg/mL (≈ 1.26 µM)
- MIC90 [5]: 1 µg/mL (≈ 2.53 µM)
- MIC [5]: 0.25 to 1 µg/mL (≈ 0.632 to 2.53 µM)
- beta t1/2 [6]: 11 h
- MIC50 [7]: 0.5 µg/mL (≈ 1.26 µM)
- MIC90 [7]: 1 µg/mL (≈ 2.53 µM)
- MIC [7]: 0.25 to 1 µg/mL (≈ 0.632 to 2.53 µM)
- MIC50 [8]: 2 µg/mL (≈ 5.06 µM)
- MIC90 [8]: 16 µg/mL (≈ 40.5 µM)
- MIC [8]: 0.25 to 32 µg/mL (≈ 0.632 to 80.9 µM)
- MIC50 [9]: 0.5 µg/mL (≈ 1.26 µM)
- MIC90 [9]: 1 µg/mL (≈ 2.53 µM)
- MIC [10]: 3.1 µg/mL
- MIC [11]: 0.78 µg/mL (≈ 1.97 µM)
- MIC [12]: 0.78 µg/mL (≈ 1.97 µM)
- MIC [13]: 0.78 µg/mL (≈ 1.97 µM)
- survival at 20 mg/kg [14]: 83%
- Vdss [15]: 69 L/kg
- MIC [16]: 1.6 µg/mL (≈ 4.05 µM)
- MIC [17]: 0.39 µg/mL (≈ 0.986 µM)
- MIC50 [18]: 2 µg/mL (≈ 5.06 µM)
- MIC90 [18]: 16 µg/mL (≈ 40.5 µM)
- MIC [18]: 0.25 to 32 µg/mL (≈ 0.632 to 80.9 µM)
- AUC [19]: 1810 ng·h/mL
- Fu [20]: 0.16
- MIC50 [21]: 2 µg/mL (≈ 5.06 µM)
- MIC90 [21]: 16 µg/mL (≈ 40.5 µM)
- MIC [21]: 0.25 to 32 µg/mL (≈ 0.632 to 80.9 µM)
- MIC50 [22]: 2 µg/mL (≈ 5.06 µM)
- MIC90 [22]: 16 µg/mL (≈ 40.5 µM)
- MIC [22]: 0.25 to 32 µg/mL (≈ 0.632 to 80.9 µM)
- bioavailability [23]: 44%
- MIC [24]: 0.78 µg/mL (≈ 1.97 µM)
- MIC50 [25]: 2 µg/mL (≈ 5.06 µM)
- MIC90 [25]: 16 µg/mL (≈ 40.5 µM)
- MIC50 [26]: 2 µg/mL (≈ 5.06 µM)
- MIC90 [26]: 16 µg/mL (≈ 40.5 µM)
- MIC [26]: 0.25 to 32 µg/mL (≈ 0.632 to 80.9 µM)
- MIC50 [27]: 0.5 µg/mL (≈ 1.26 µM)
- MIC90 [27]: 1 µg/mL (≈ 2.53 µM)
- MIC [27]: 0.25 to 1 µg/mL (≈ 0.632 to 2.53 µM)
- Ratio [28]: 4 - 16

Compound: CCNCc1cc2cc3c(cc2n1C)CCCc1c-3[nH]c(=O)c(C(=O)O)c1O
- MIC50 [4]: 1 µg/mL (≈ 2.62 µM)
- MIC90 [4]: 1 µg/mL (≈ 2.62 µM)
- MIC [4]: 0.25 to 1 µg/mL (≈ 0.655 to 2.62 µM)
- MIC50 [5]: 1 µg/mL (≈ 2.62 µM)
- MIC90 [5]: 1 µg/mL (≈ 2.62 µM)
- MIC [5]: 0.25 to 1 µg/mL (≈ 0.655 to 2.62 µM)
- MIC50 [7]: 1 µg/mL (≈ 2.62 µM)
- MIC90 [7]: 1 µg/mL (≈ 2.62 µM)
- MIC [7]: 0.25 to 1 µg/mL (≈ 0.655 to 2.62 µM)
- MIC50 [8]: 2 µg/mL (≈ 5.24 µM)
- MIC90 [8]: 16 µg/mL (≈ 41.9 µM)
- MIC [8]: 0.25 to 32 µg/mL (≈ 0.655 to 83.9 µM)
- MIC50 [9]: 1 µg/mL (≈ 2.62 µM)
- MIC90 [9]: 1 µg/mL (≈ 2.62 µM)
- MIC [10]: 6.3 µg/mL
- MIC [11]: 0.78 µg/mL (≈ 2.04 µM)
- MIC [29]: 1.6 µg/mL (≈ 4.19 µM)
- MIC [12]: 0.39 µg/mL (≈ 1.02 µM)
- IC50 [30]: 2900 nM
- MIC [13]: 0.78 µg/mL (≈ 2.04 µM)
- survival at 20 mg/kg [14]: 83%
- IC50 [31]: 760 nM
- IC50 [3]: 56 to 100 nM
- MIC [16]: 1.6 µg/mL (≈ 4.19 µM)
- MIC [17]: 0.39 µg/mL (≈ 1.02 µM)
- MIC50 [18]: 2 µg/mL (≈ 5.24 µM)
- MIC90 [18]: 16 µg/mL (≈ 41.9 µM)
- MIC [18]: 0.25 to 32 µg/mL (≈ 0.655 to 83.9 µM)
- Fu [20]: 0.17
- MIC50 [21]: 2 µg/mL (≈ 5.24 µM)
- MIC90 [21]: 16 µg/mL (≈ 41.9 µM)
- MIC [21]: 0.25 to 32 µg/mL (≈ 0.655 to 83.9 µM)
- MIC50 [22]: 2 µg/mL (≈ 5.24 µM)
- MIC90 [22]: 16 µg/mL (≈ 41.9 µM)
- MIC [22]: 0.25 to 32 µg/mL (≈ 0.655 to 83.9 µM)
- MIC [24]: 1.6 µg/mL (≈ 4.19 µM)
- MIC50 [25]: 2 µg/mL (≈ 5.24 µM)
- MIC90 [25]: 16 µg/mL (≈ 41.9 µM)
- MIC50 [26]: 2 µg/mL (≈ 5.24 µM)
- MIC90 [26]: 16 µg/mL (≈ 41.9 µM)
- MIC [26]: 0.25 to 32 µg/mL (≈ 0.655 to 83.9 µM)
- MIC [32]: 1.6 µg/mL (≈ 4.19 µM)
- MIC50 [27]: 1 µg/mL (≈ 2.62 µM)
- MIC90 [27]: 1 µg/mL (≈ 2.62 µM)
- MIC [27]: 0.25 to 1 µg/mL (≈ 0.655 to 2.62 µM)

From ChEMBL document CHEMBL4190388, “Discovery and Optimization of Indolyl-Containing 4-Hydroxy-2-Pyridone Type II DNA Topoisomerase Inhibitors Active against Multidrug Resistant Gram-negative Bacteria” (J Med Chem, 2018)
